According to article PMC9521027 (ACS Omega, 2022):
Substitutions are numbered along the chain they refer to.

Columns and labels:
[1] = biological target: T1, URAT1 WT (Homo sapiens, UniProt Q96S37); assay: Competitive inhibition test of unlabeled uric acid on 14C-uric acid uptake; assay type: cell-based
T1 sequence (Q96S37 1-553): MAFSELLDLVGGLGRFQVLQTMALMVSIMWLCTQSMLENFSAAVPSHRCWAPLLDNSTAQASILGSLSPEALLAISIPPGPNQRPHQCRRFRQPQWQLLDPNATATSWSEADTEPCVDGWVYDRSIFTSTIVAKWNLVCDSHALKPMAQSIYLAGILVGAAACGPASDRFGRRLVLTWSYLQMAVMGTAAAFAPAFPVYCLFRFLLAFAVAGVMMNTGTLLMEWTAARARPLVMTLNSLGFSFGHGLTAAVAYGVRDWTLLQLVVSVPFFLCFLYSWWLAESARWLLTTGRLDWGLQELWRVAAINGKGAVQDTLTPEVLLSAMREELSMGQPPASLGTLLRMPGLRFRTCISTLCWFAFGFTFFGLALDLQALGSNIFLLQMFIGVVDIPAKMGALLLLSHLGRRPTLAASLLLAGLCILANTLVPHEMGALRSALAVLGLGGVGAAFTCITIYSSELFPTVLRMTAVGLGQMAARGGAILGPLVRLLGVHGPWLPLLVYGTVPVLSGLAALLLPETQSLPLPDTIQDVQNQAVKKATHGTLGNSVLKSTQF

[2] = biological target: T2, URAT1 K393R mutant (Homo sapiens, UniProt Q96S37, K393R); assay: as above; assay type: cell-based
T2 sequence (Q96S37 1-553 K393R): T1 sequence (Q96S37 1-553) with K393R

[3] = biological target: T2, URAT1 K393R mutant; assay: 14C-uric acid binding assay with membrane protein; conditions: 2.5 μg membrane protein, 25 μM 14C-uric acid, 30 min
[4] = biological target: T3, URAT1 K393A mutant (Homo sapiens, UniProt Q96S37, K393A); assay: 14C-uric acid binding assay with membrane protein; conditions: 2.5 μg membrane protein, 25 μM 14C-uric acid, 30 min
T3 sequence (Q96S37 1-553 K393A): T1 sequence (Q96S37 1-553) with K393A
Outline: (§1)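 Membranes came from HEK293 cells transiently transfected (Lipofectamine 3000) with sequence-confirmed site-directed K393 mutant hURAT1 plasmids; control membranes came from cells transfected with pECFP empty vector. Cells were harvested in ice-cold 25 mM HEPES pH 7.3 with 125 mM sodium gluconate, and membranes were extracted with a kit. Protein was incubated at room temperature, then rapid-filtered, washed with ice-cold DPBS, dissolved in 0.1 M NaOH and scintillation-counted. n = 3, mean ± SD.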

[5] = biological target: T4, URAT1 K393D mutant (Homo sapiens, UniProt Q96S37, K393D); assay: 14C-uric acid binding assay with membrane protein; conditions: 2.5 μg membrane protein, 25 μM 14C-uric acid, 30 min
T4 sequence (Q96S37 1-553 K393D): T1 sequence (Q96S37 1-553) with K393D
Outline: as §1

O=c1[nH]c(=O)c2[nH]c(=O)[nH]c2[nH]1 [uric acid]
IC50 [1]: 115 ± 6.36 µM | IC50 [2]: 113 ± 10.1 µM | 14C-uric acid binding capacity compared with WT [3]: similar | 14C-uric acid binding compared with WT [4]: significant loss | 14C-uric acid binding compared with WT [5]: significant loss
